≈ marks a conversion by molar mass, not a printed value.
Tested on: Mycobacterium tuberculosis
Assay: Antimycobacterial activity against multidrug resistant Mycobacterium tuberculosis by agar dilution method
Format: functional
In short: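 Agar dilution MIC on Middlebrook 7H11 agar with OADC, following the NCCLS-recommended approach, run in duplicate. The MDR clinical isolate was resistant to isoniazid, rifampicin, ethambutol and ofloxacin.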

| SMILES | MIC [µM] |
| --- | --- |
| NNC(=O)c1ccncc1 [ISONIAZID] | 45.6 (≈ 6.25 µg/mL) |
| COc1c(N2CCn3cc(C(=O)O)nc3C2)c(F)cc2c(=O)c(C(=O)O)cn(C3CC3)c12 | 1.76 (≈ 0.779 µg/mL) |
| COc1c(N2CCSCC2)c(F)cc2c(=O)c(C(=O)O)cn(C3CC3)c12 | 2.06 (≈ 0.78 µg/mL) |
| COc1c(N2CCN(C(=O)C3COc4ccccc4O3)CC2)c(F)cc2c(=O)c(C(=O)O)cn(C3CC3)c12 (centres undefined) | 0.74 (≈ 0.387 µg/mL) |
| COc1c(N2CCc3ccccc3C2C(=O)NC(C)(C)C)c(F)c([N+](=O)[O-])c2c(=O)c(C(=O)O)cn(C3CC3)c12 (centres undefined) | 2.82 (≈ 1.56 µg/mL) |
| COc1ccc(CC2C3=C(CCCC3)CCN2c2c(F)c(N)c3c(=O)c(C(=O)O)cn(C4CC4)c3c2OC)cc1 (centres undefined) | 2.85 (≈ 1.56 µg/mL) |
| COc1c(N2CCN(C(=O)C3COc4ccccc4O3)CC2)c(F)c([N+](=O)[O-])c2c(=O)c(C(=O)O)cn(C3CC3)c12 (centres undefined) | 2.74 (≈ 1.56 µg/mL) |
| COc1c(N2CCSCC2)c(F)c([N+](=O)[O-])c2c(=O)c(C(=O)O)cn(C3CC3)c12 | 1.84 (≈ 0.779 µg/mL) |
| COc1c(N2CCC3(CC2)OCCO3)c(F)cc2c(=O)c(C(=O)O)cn(C3CC3)c12 | 1.86 (≈ 0.778 µg/mL) |
| COc1c(N2COCC2(C)C)c(F)cc2c(=O)c(C(=O)O)cn(C3CC3)c12 | 2.07 (≈ 0.779 µg/mL) |
| COc1c(N2CC(C)OC(C)C2)c(F)c([N+](=O)[O-])c2c(=O)c(C(=O)O)cn(C3CC3)c12 (centres undefined) | 1.79 (≈ 0.779 µg/mL) |
| COc1c(N2CCNC(C)C2)c(F)cc2c(=O)c(C(=O)O)cn(C3CC3)c12 (centres undefined) [GATIFLOXACIN] | 8.34 (≈ 3.13 µg/mL) |
| COc1c(N2CCC3(CC2)OCCO3)c(F)c([N+](=O)[O-])c2c(=O)c(C(=O)O)cn(C3CC3)c12 | 0.41 (≈ 0.19 µg/mL) |
| COc1c(N2CCN(C)C(c3ccccc3)C2)c(F)c([N+](=O)[O-])c2c(=O)c(C(=O)O)cn(C3CC3)c12 (centres undefined) | 3.14 (≈ 1.56 µg/mL) |
| COc1ccc(CC2C3=C(CCCC3)CCN2c2c(F)c([N+](=O)[O-])c3c(=O)c(C(=O)O)cn(C4CC4)c3c2OC)cc1 (centres undefined) | 0.33 (≈ 0.191 µg/mL) |
| CCN(CC)C(=O)C1CCCN(c2c(F)cc3c(=O)c(C(=O)O)cn(C4CC4)c3c2OC)C1 (centres undefined) | 3.39 (≈ 1.56 µg/mL) |
| COc1c(N2CC(C)OC(C)C2)c(F)cc2c(=O)c(C(=O)O)cn(C3CC3)c12 (centres undefined) | 3.99 (≈ 1.56 µg/mL) |
| COc1c(N2CCn3cc(C(=O)O)nc3C2)c(F)c([N+](=O)[O-])c2c(=O)c(C(=O)O)cn(C3CC3)c12 | 1.6 (≈ 0.78 µg/mL) |
| COc1ccc(CC2C3=C(CCCC3)CCN2c2c(F)cc3c(=O)c(C(=O)O)cn(C4CC4)c3c2OC)cc1 (centres undefined) | 1.46 (≈ 0.778 µg/mL) |
| COc1c(N2CCN(Cc3ccc4c(c3)OCO4)CC2)c(F)cc2c(=O)c(C(=O)O)cn(C3CC3)c12 | 1.57 (≈ 0.778 µg/mL) |
| COc1c(N2COCC2(C)C)c(F)c([N+](=O)[O-])c2c(=O)c(C(=O)O)cn(C3CC3)c12 | 0.93 (≈ 0.392 µg/mL) |
| COc1c(N2CCN(Cc3ccc4c(c3)OCO4)CC2)c(F)c([N+](=O)[O-])c2c(=O)c(C(=O)O)cn(C3CC3)c12 | 0.35 (≈ 0.189 µg/mL) |
| COc1c(N2CCN(C(c3ccccc3)c3ccc(Cl)cc3)CC2)c(F)c([N+](=O)[O-])c2c(=O)c(C(=O)O)cn(C3CC3)c12 (centres undefined) | 1.28 (≈ 0.777 µg/mL) |
| CCN(CC)C(=O)C1CCCN(c2c(F)c([N+](=O)[O-])c3c(=O)c(C(=O)O)cn(C4CC4)c3c2OC)C1 (centres undefined) | 1.55 (≈ 0.782 µg/mL) |

From ChEMBL document CHEMBL1144027, “Synthesis and antimycobacterial evaluation of newer 1-cyclopropyl-1,4-dihydro-6-fluoro-7-(substituted secondary amino)-8-methoxy-5-(sub)-4-oxoquinoline-3-carboxylic acids” (Bioorg Med Chem, 2008)
